From PMC7379261 (Journal of Peptide Science, 2020)
Converted amounts (≈) assume the structure as drawn. Where a SMILES comes first, the peptide text is derived from it. The star is where a group is joined. hSer(lactone) = O=C1OCC[C@@H]1N*

How the values were obtained:
[1] = system: five pathogenic bacterial strains, including three Gram‐positive and two Gram‐negative strains; experiment: Antimicrobial assay; assay type: cell-based; details: read-out: MIC against all pathogenic bacterial strains tested
Method in brief: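 Broth microdilution MIC of a recombinant test peptide (RP-HPLC purified, >95%). E. coli ATCC 12014, S. aureus ATCC 25923, P. acnes ATCC 6919, P. gingivalis ATCC 33277 and S. mutans ATCC 25175 were grown overnight at 37°C in LB or BHI and diluted in the same medium. Serial peptide dilutions were mixed 1:1 with bacteria (final 5 × 10^4 CFU/mL) and incubated 37°C, 24 h. Ampicillin and magainin-2 were positive controls. Three independent repeats, mean ± SD.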

[2] = Degradation assay with resting cell suspensions; assay type: in vitro ADME, Lactobacillus plantarum subsp. plantarum; details: pH 7
Method in brief: (§1)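 Resting-cell peptidase assay. Mid-exponential cultures (OD600 = 0.5) were pelleted at 10,000 g, 15 min, 4°C, washed twice and resuspended 20-fold concentrated in 10 mmol/L phosphate buffer, pH 7.0. Test peptide solution (400 μg/mL) was mixed 1:1 with cells (final 10^8 CFU/mL) and incubated at 37°C, sampled at 30 and 60 min (also 4 h for L. plantarum). Read-out was RP-HPLC peptide remaining versus a no-bacteria control; fragments were identified by LC-MS/MS.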

[3] = system: Staphylococcus aureus strain; assay type: cell-based; details: aqueous peptide solution (10 μg/mL) heated at 100°C for 60 min, cooled 30 min
[4] = Degradation assay with resting cell suspensions; assay type: in vitro ADME; details: resting cell suspension of Staphylococcus aureus ATCC 25923, pH 7
Method in brief: as §1

Staphylococcus aureus = assay type: cell-based; details: S. aureus; LB at pH 3.7–8.7

Row | MIC [1] | Compound | metabolised at 1 h, 200 μg/mL [2] | MIC against S. aureus strain under the conditions of heat treatment [3] | metabolised at 1 h, 200 μg/mL [4] | MIC within the limits of pH (3.7–8.7) solutions (Staphylococcus aureus)
1 | 5 to 7.5 µg/mL (≈ 14.3 to 21.5 µM) | CC1(C)S[C@@H]2[C@H](NC(=O)[C@H](N)c3ccccc3)C(=O)N2[C@H]1C(=O)O [Ampicillin, ampicillin] |  |  |  | 
2 |  | CC[C@H](C)[C@H](NC(=O)[C@H](Cc1c[nH]c2ccccc12)NC(=O)[C@H](CCC(=O)O)NC(=O)[C@H](CCCCN)NC(=O)[C@@H](NC(=O)[C@H](CCCCN)NC(=O)[C@@H](N)CC(N)=O)C(C)C)C(=O)N[C@@H](CCCCN)C(=O)N[C@@H](Cc1ccc(O)cc1)C(=O)N[C@@H](CC(C)C)C(=O)N[C@@H](CCCCN)C(=O)N[C@@H](CO)C(=O)N[C@@H](CC(C)C)C(=O)N[C@@H](Cc1ccccc1)C(=O)N[C@@H](CO)C(=O)N[C@H]1CCOC1=O [LPcin‐YK3] (H-NKVKEWIKYLKSLFS-{hSer(lactone)}) | ~79.3% | 0.62 µg/mL | 10.8% | 0.62 μg/mL
